This is an account of results in ChEMBL document CHEMBL1122917, “Vinblastin-23-oyl amino acid derivatives: chemistry, physicochemical data, toxicity, and antitumor activities against P388 and L1210 leukemias” (J Med Chem, 1985).

Structures are written as SMILES.

The test system of assay [1] is Mus musculus. Nature of the assay: Number of survivors on 30th day at dose 55 mg/kg/day in 10 mice implanted with P388 leukemia cell line for1,5,9 scheduled days; 2/10. It is filed as functional.
The subject of assay [2] is Mus musculus. Put plainly: Number of survivors of DBA2 mice on 30th day after inoculation with L1210 leukemia cell line intravenously at a dose of 58 mg/kg/day; 0/10. Format: functional. To be noted: route intravenous.
Assay [3] relates to Mus musculus. Put plainly: Percent increase in life span at dose 40 mg/kg/day in 10 mice implanted with P388 leukemia cell line. Format: functional. An outline of the steps: (§1)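 Female DBA2 mice inoculated iv on day 0 with 10^4 P388 cells; single iv treatment on day 1 with drug as sulfate salt in physiological saline. Survival followed; %ILS from all deaths and survivors as (T/C × 100) − 100, maximal MST 30 days; survivors counted on days 30 and 60. Most experiments confirmed three times.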

Assay [4] concerns Mus musculus. Put plainly: Number of survivors on 60th day at dose 65 mg/kg/day in 10 mice implanted with P388 leukemia cell line; 7/9. It is filed as functional.
Assay [5] concerns Mus musculus. Nature of the assay: Percent increase in life span at dose 20 mg/kg/day in 10 mice implanted with P388 leukemia cell line. It is filed as functional. Put shortly:
as §1

Assay [6] relates to Mus musculus. Nature of the assay: Number of survivors on 60th day at dose 60 mg/kg/day in 10 mice implanted with P388 leukemia cell line for 1st scheduled day; 0/9. It is filed as functional.
In assay [7] the test system is Mus musculus. Put plainly: Percent increase in life span of DBA2 mice after inoculation with L1210 leukemia intravenously at a dose of 58 mg/kg per day. It is filed as functional. The settings on record: route intravenous.
Assay [8] has as its system Mus musculus. Put plainly: Number of survivors of DBA2 mice on 60th day after inoculation with L1210 leukemia cell line intravenously at a dose of 70 mg/kg/day; 0/10. Format: functional. The settings on record: route intravenous.
For assay [9], the system named is Mus musculus. Nature of the assay: Number of survivors on 30th day at dose 20 mg/kg/day in 10 mice implanted with P388 leukemia cell line; 0/10. Format: functional.
Assay [10] deals with Mus musculus. Put plainly: Number of survivors on 30th day at dose 70 mg/kg/day in 10 mice implanted with P388 leukemia cell line; 5/11. It is filed as functional.
Assay [11] deals with Mus musculus. Nature of the assay: Number of survivors of DBA2 mice on 30th day after inoculation with L1210 leukemia cell line intravenously at a dose of 65 mg/kg/day; 0/10. It is filed as functional. The settings on record: route intravenous.
For assay [12], the system named is Mus musculus. Nature of the assay: Percent increase in life span of DBA2 mice after inoculation with L1210 leukemia intravenously at a dose of 65 mg/kg per day. It is filed as functional. To be noted: route intravenous. An outline of the steps:
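Female DBA2 mice inoculated iv on day 0 with 10^4 L1210 cells; drugs given iv as sulfate salts in physiological saline, mostly once on day 1. %ILS from all deaths and survivors as (T/C × 100) − 100; survivors scored on days 30 and 60.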

In assay [13] the test system is Mus musculus. Put plainly: Number of survivors on 30th day at dose 55 mg/kg/day in 10 mice implanted with P388 leukemia cell line; 7/10. Format: functional.
Assay [14] has as its system Mus musculus. Put plainly: Percent increase in life span at dose 8 mg/kg/day in 7 mice implanted with P388 leukemia cell line for 1,8,15 schedule days from Exp-2. It is filed as functional.
Assay [15] has as its system Mus musculus. Put plainly: Number of survivors on 60th day at dose 10 mg/kg/day in 7 mice implanted with P388 leukemia cell line for 1,8.15 scheduled days; 0/10. It is filed as functional.
Assay [16] has as its system Mus musculus. Put plainly: Number of survivors on 60th day at dose 8 mg/kg/day in 7 mice implanted with P388 leukemia cell line for 1,8.15 scheduled days from Exp-1; 0/9. It is filed as functional.
The test system of assay [17] is Mus musculus. Put plainly: Number of survivors on 60th day at dose 8 mg/kg/day in 7 mice implanted with P388 leukemia cell line for 1,8.15 scheduled days from Exp-2; 0/10. Format: functional.
For assay [18], the system named is Mus musculus. Nature of the assay: Number of survivors on 30th day at dose 8 mg/kg/day in 10 mice implanted with P388 leukemia cell line; 8/10. It is filed as functional.
The subject of assay [19] is Mus musculus. Nature of the assay: Number of survivors on 30th day at dose 5 mg/kg/day in 10 mice implanted with P388 leukemia cell line; 0 /10. It is filed as functional.
Assay [20] has as its system Mus musculus. Put plainly: Percent increase in life span at dose 10 mg/kg/day in 10 mice implanted with P388 leukemia cell line. Format: functional. An outline of the steps: as §1
Assay [21] concerns Mus musculus. Nature of the assay: Percent increase in life span of BDF1 mice after inoculation with P388 leukemia cells intraperitoneally at a dose of 0.33 mg/kg per day for 1-9 scheduled days. The settings on record: P388, ip.
Assay [22] deals with Mus musculus. Put plainly: Number of survivors on 60th day at dose 4 mg/kg/day in 10 mice implanted with P388 leukemia cell line; 2/10. Format: functional.
Assay [23] deals with Mus musculus. Nature of the assay: Percent increase in life span at dose 11 mg/kg/day in 10 mice implanted with P388 leukemia cell line. Format: functional. An outline of the steps: as §1
For assay [24], the system named is Mus musculus. Put plainly: Number of survivors of DBA2 mice on 30th day after inoculation with L1210 leukemia cell line intraperitoneally at a dose of 6 mg/kg/day; 0/10. Format: functional. The settings on record: route intraperitoneal.
The subject of assay [25] is Mus musculus. Nature of the assay: Number of survivors on 60th day at dose 8 mg/kg/day in 9 mice implanted with P388 leukemia cell line; 0/9. It is filed as functional.
The subject of assay [26] is Mus musculus. Put plainly: Number of survivors of DBA2 mice on 60th day after inoculation with L1210 leukemia cell line intravenously at a dose of 1 mg/kg/day; 0/10. It is filed as functional. To be noted: route intravenous.
Assay [27] relates to Mus musculus. Put plainly: Percent increase in life span at dose 1 mg/kg/day in 10 mice implanted with P388 leukemia cell line. Format: functional.
The test system of assay [28] is Mus musculus. Put plainly: Percent increase in life span at dose 1.5 mg/kg/day in 10 mice implanted with P388 leukemia cell line. Format: functional.
In assay [29] the test system is Mus musculus. Nature of the assay: Number of survivors on 60th day at dose 0.5 mg/kg/day in 10 mice implanted with P388 leukemia cell line; 0/10. Format: functional.
For assay [30], the system named is Mus musculus. Put plainly: Percent increase in life span of DBA2 mice after inoculation with L1210 leukemia intravenously at a dose of 4.5 mg/kg per day. Format: functional. The settings on record: route intravenous.
The test system of assay [31] is Mus musculus. Put plainly: Number of survivors on 30th day at dose 1.5 mg/kg/day in 10 mice implanted with P388 leukemia cell line; 0/10. It is filed as functional.
Assay [32] deals with Mus musculus. Put plainly: Number of survivors of DBA2 mice on 30th day after inoculation with L1210 leukemia cell line intravenously at a dose of 2.5 mg/kg/day; 0/10. Format: functional. The settings on record: route intravenous.
For assay [33], the system named is Mus musculus. Put plainly: Number of survivors of DBA2 mice on 30th day after inoculation with L1210 leukemia cell line intraperitoneally at a dose of 1 mg/kg/day; 0/10. Format: functional. To be noted: route intraperitoneal.
Assay [34] has as its system Mus musculus. Nature of the assay: Percent increase in life span of DBA2 mice after inoculation with L1210 leukemia intravenously at a dose of 1 mg/kg per day. Format: functional. The settings on record: route intravenous.
The test system of assay [35] is Mus musculus. Put plainly: Number of survivors on 30th day at dose 0.5 mg/kg/day in 10 mice implanted with P388 leukemia cell line; 0/10. It is filed as functional.
The test system of assay [36] is Mus musculus. Nature of the assay: Number of survivors of DBA2 mice on 60th day after inoculation with L1210 leukemia cell line intravenously at a dose of 0.5 mg/kg/day; 0/10. Format: functional. The settings on record: route intravenous.
Assay [37] concerns Mus musculus. Put plainly: Number of survivors of DBA2 mice on 60th day after inoculation with L1210 leukemia cell line intraperitoneally at a dose of 2.7 mg/kg/day; 0/10. It is filed as functional. The settings on record: route intraperitoneal.
For assay [38], the system named is Mus musculus. Nature of the assay: Number of survivors on 30th day at dose 6 mg/kg/day in 10 mice implanted with P388 leukemia cell line; 0/10. Format: functional.
The test system of assay [39] is Mus musculus. Nature of the assay: Number of survivors on 30th day at dose 3 mg/kg/day in 9 mice implanted with P388 leukemia cell line; 0/10. It is filed as functional.

As to `CCOC(=O)[C@H](Cc1c[nH]c2ccccc12)NC(=O)[C@@]1(O)[C@H](O)[C@]2(CC)C=CCN3CC[C@@]4(c5cc([C@@]6(C(=O)OC)C[C@H]7C[N@](CCc8c6[nH]c6ccccc86)C[C@](O)(CC)C7)c(OC)cc5N(C)[C@@]14C)[C@@H]32`, the Survivors in assay [1] is 2; in [2] it was 0; in assay [4] it was 7; in assay [6], 0; in [8], 0; in assay [9], 0. Also, the Survivors in assay [10] was 5; in [11], 0; in assay [13], 7. For the same compound, the ILS at 40 mg/kg/day in [3] was 58.8%. The ILS at 20 mg/kg/day in [5] was found to be 43.9%. Moreover, in [7], the ILS at 58 mg/kg/day turned out to be 48.7%. Further, the ILS at 65 mg/kg/day in assay [12] was 71%.

Turning to `CCOC(=O)[C@@H](NC(=O)[C@@]1(O)[C@H](O)[C@]2(CC)C=CCN3CC[C@@]4(c5cc([C@@]6(C(=O)OC)C[C@H]7C[N@](CCc8c6[nH]c6ccccc86)C[C@](O)(CC)C7)c(OC)cc5N(C)[C@@]14C)[C@@H]32)[C@@H](C)CC`, the ILS at 8 mg/kg/day in [14] is more than 482%. Also, the Survivors in assay [15] was 0; in assay [16], 0; in assay [17], 0; in assay [18], 8.

For the compound `CC[C@]1(O)C[C@@H]2CN(CCc3c([nH]c4ccccc34)[C@@](C(=O)OC)(c3cc4c(cc3OC)N(C)[C@H]3[C@@](O)(C(=O)OC)[C@H](OC(C)=O)[C@]5(CC)C=CCN6CC[C@]43[C@@H]65)C2)C1` [VINBLASTINE], the Survivors in assay [19] came out at 0; in [22] it was 2; in [24], 0; in [25] it was 0. In assay [20], the ILS at 10 mg/kg/day is 81%. For the same compound, the ILS at 0.33 mg/kg/day in assay [21] came to 74%. Moreover, the ILS at 11 mg/kg/day in [23] was -40%.

Take `CC[C@]1(O)C[C@H]2CN(CCc3c([nH]c4ccccc34)[C@@](C(=O)OC)(c3cc4c(cc3OC)N(C=O)[C@H]3[C@@](O)(C(=O)OC)[C@H](OC(C)=O)[C@]5(CC)C=CCN6CC[C@]43[C@@H]65)C2)C1` [VINCRISTINE]: the Survivors in assay [26], in assay [29], in assay [31], in assay [32], in assay [33] and in assay [35] was 0 each time. In addition, the Survivors in [36] and in assay [37] was 0 in each case. In addition, the ILS at 1 mg/kg/day in assay [27] was found to be 16%; in [34], 10.7%. The ILS at 1.5 mg/kg/day in assay [28] was 20.8%. In addition, the ILS at 4.5 mg/kg/day in [30] turned out to be 20%.

`CC[C@]1(O)C[C@@H]2CN(CCc3c([nH]c4ccccc34)[C@@](C(=O)OC)(c3cc4c(cc3OC)N(C)[C@H]3[C@@](O)(C(N)=O)[C@H](O)[C@]5(CC)C=CCN6CC[C@]43[C@@H]65)C2)C1` [VINDESINE]: the Survivors in assay [38] and in [39] was 0 each time.
